Laboratory results as given in ChEMBL document CHEMBL4020827, “Targeting Multiple Effector Pathways in Pancreatic Ductal Adenocarcinoma with a G-Quadruplex-Binding Small Molecule” (J Med Chem, 2018).

Assays:
[1] = Binding affinity to 5'-FAM/3'-TAMRA labeled BCL2 promoter G-quadruplex DNA (unknown origin) assessed as change in melting temperature at 1 uM by FRET assay
Summary of the method: (§1)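 FRET melting with FAM/TAMRA dual-labelled oligonucleotides at 400 nM, annealed at 95 °C for 10 min in 60 mM potassium cacodylate pH 7.4 and slowly cooled. Ligand final 1 μM; solution contains 50 mM K+. Fluorescence read every 0.5 °C over 30–100 °C with 30 s hold, excitation 450–495 nm and emission 515–545 nm. ΔTm from curve fitting, triplicate measurements.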

[2] = system: PANC-1; assay: Effect on CTBP1 gene expression in human PANC1 cells at 400 nM after 24 hrs by RNA sequence analysis relative to control; format: functional
Summary of the method: (§2)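 PANC-1 (0.35 x 10^6) or MIA PaCa-2 (1.5 x 10^6) cells seeded overnight in 60 mm plates, then exposed to 400 nM compound for 6 or 24 h; untreated cells as controls. Cells were mycoplasma-free and STR-certified. Differential expression by RNA-seq, called at FDR < 0.1.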

[3] = system: PANC-1; assay: Effect on MAPK11 gene expression in human PANC1 cells at 400 nM after 24 hrs by RNA sequence analysis relative to control; format: functional
[4] = system: MIA PaCa-2; assay: Effect on GLI4 gene expression in human MIAPaCa2 cells at 400 nM after 6 hrs by RNA sequence analysis relative to control; format: functional; summary of the method: as §2
[5] = system: MIA PaCa-2; assay: Effect on PFKL gene expression in human MIAPaCa2 cells at 400 nM after 6 hrs by RNA sequence analysis relative to control; format: functional
[6] = system: PANC-1; assay: Effect on ULK1 gene expression in human PANC1 cells at 400 nM after 6 hrs by RNA sequence analysis relative to control; format: functional
Summary of the method: (§3)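 RNA-seq: cells seeded overnight in 60 mm plates (PANC-1 0.35 x 10^6, MIA PaCa-2 1.5 x 10^6 cells/well), then exposed to 400 nM compound for 6 or 24 h against untreated controls. Cell lines mycoplasma-free by RNA-capture ELISA and STR-profiled. Differentially expressed genes called at FDR < 0.1.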

[7] = system: MIA PaCa-2; assay: Effect on TEAD3 gene expression in human MIAPaCa2 cells at 400 nM after 24 hrs by RNA sequence analysis relative to control; format: functional; summary of the method: as §3
[8] = system: PANC-1; assay: Effect on TP73 gene expression in human PANC1 cells at 400 nM after 24 hrs by RNA sequence analysis relative to control; format: functional; summary of the method: as §3
[9] = system: MIA PaCa-2; assay: Effect on PAK1 gene expression in human MIAPaCa2 cells at 400 nM after 24 hrs by RNA sequence analysis relative to control; format: functional
[10] = system: MIA PaCa-2; assay: Effect on SMO gene expression in human MIAPaCa2 cells at 400 nM after 6 hrs by RNA sequence analysis relative to control; format: functional; summary of the method: as §3
[11] = system: MIA PaCa-2; assay: Effect on SHC2 gene expression in human MIAPaCa2 cells at 400 nM after 6 hrs by RNA sequence analysis relative to control; format: functional; summary of the method: as §3
[12] = system: MIA PaCa-2; assay: Effect on GLI2 gene expression in human MIAPaCa2 cells at 400 nM after 24 hrs by RNA sequence analysis relative to control; format: functional; summary of the method: as §2
[13] = system: MIA PaCa-2; assay: Effect on PAK1 gene expression in human MIAPaCa2 cells at 400 nM after 6 hrs by RNA sequence analysis relative to control; format: functional
[14] = system: PANC-1; assay: Effect on FASN gene expression in human PANC1 cells at 400 nM after 24 hrs by RNA sequence analysis relative to control; format: functional; summary of the method: as §2
[15] = system: MIA PaCa-2; assay: Growth inhibition of human MIAPaCa2 cells after 96 hrs by SRB assay; format: functional, cell-based; settings: MIA PaCa-2, 96 h
Summary of the method: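 Cell lines kept at 37 °C, 5% CO2 in medium with 10% FBS and 2 mM L-glutamine. Compound dissolved in water, filter-sterilised, 10 mM stock diluted into media. Growth read by 96 h sulforhodamine B assay, absorbance at 540 nm. IC50 taken from mean absorbance per concentration as % of untreated wells, >3 individual determinations with standard deviations.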

[16] = system: MIA PaCa-2; assay: Effect on mLST8 gene expression in human MIAPaCa2 cells at 400 nM after 24 hrs by RNA sequence analysis relative to control; format: functional; summary of the method: as §3
[17] = system: MIA PaCa-2; assay: Effect on mLST8 gene expression in human MIAPaCa2 cells at 400 nM after 6 hrs by RNA sequence analysis relative to control; format: functional; summary of the method: as §3
[18] = Drug uptake in tumor at flank region of CD-1 nude mouse xenografted with human MIAPaCa2 cells at 15 mg/kg, iv measured after 4 hrs; format: ADME, organism-based, Neoplasm; settings: in vivo
[19] = system: MIA PaCa-2; assay: Effect on SHANK2 gene expression in human MIAPaCa2 cells at 400 nM after 6 hrs by RNA sequence analysis relative to control; format: functional; summary of the method: as §3
[20] = system: MIA PaCa-2; assay: Effect on IQSEC1 gene expression in human MIAPaCa2 cells at 400 nM after 24 hrs by RNA sequence analysis relative to control; format: functional; summary of the method: as §2
[21] = system: PANC-1; assay: Effect on PFKL gene expression in human PANC1 cells at 400 nM after 24 hrs by RNA sequence analysis relative to control; format: functional
[22] = system: MIA PaCa-2; assay: Effect on PIK3R3 gene expression in human MIAPaCa2 cells at 400 nM after 6 hrs by RNA sequence analysis relative to control; format: functional
[23] = system: PANC-1; assay: Effect on PRKCZ gene expression in human PANC1 cells at 400 nM after 24 hrs by RNA sequence analysis relative to control; format: functional; summary of the method: as §3
[24] = system: Mus musculus; assay: Toxicity in CD-1 nude mouse xenografted with human MIAPaCa2 cells assessed as change in body weight at 15 mg/kg, iv administered twice weekly for 4 weeks measured for 40 days; format: organism-based; settings: in vivo, 960 h
[25] = system: MIA PaCa-2; assay: Effect on CBFA2T3 gene expression in human MIAPaCa2 cells at 400 nM after 6 hrs by RNA sequence analysis relative to control; format: functional; summary of the method: as §2
[26] = system: PANC-1; assay: Effect on PLXNA1 gene expression in human PANC1 cells at 400 nM after 6 hrs by RNA sequence analysis relative to control; format: functional
[27] = system: PANC-1; assay: Effect on GLI1 gene expression in human PANC1 cells at 400 nM after 6 hrs by RNA sequence analysis relative to control; format: functional; summary of the method: as §2
[28] = system: MIA PaCa-2; assay: Effect on TP73 gene expression in human MIAPaCa2 cells at 400 nM after 24 hrs by RNA sequence analysis relative to control; format: functional; summary of the method: as §3
[29] = Binding affinity to 5'-FAM/3'-TAMRA labeled KRAS21 promoter G-quadruplex DNA (unknown origin) assessed as change in melting temperature at 1 uM by FRET assay
Summary of the method: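 FRET melting of FAM/TAMRA dual-labelled promoter G4 oligonucleotides, 400 nM, annealed at 95 °C for 10 min in 60 mM potassium cacodylate (pH 7.4) then cooled to RT. Ligand at 1 μM in solution with 50 mM K+. Fluorescence (ex 450–495, em 515–545 nm) read every 0.5 °C over 30–100 °C with a 30 sec hold per step. ΔTm from curve fitting; triplicate measurements.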

[30] = species: Homo sapiens; assay: Binding affinity to 5'-FAM/3'-TAMRA labeled human telomeric F21T G-quadruplex DNA assessed as change in melting temperature at 1 uM by FRET assay; summary of the method: as §1

## O=C1c2ccc3c4c(c(NCCN5CCCC5)cc(c24)C(=O)N1CCCN1CCOCC1)C(=O)N(CCCN1CCOCC1)C3=O
[1]
  ΔTm: 13.3 °C
[2]
  log2FC: -0.98
[3]
  log2FC: -1.6
[4]
  log2FC: -1.71
[5]
  log2FC: 0
[6]
  log2FC: 0.19
[7]
  log2FC: -0.66
[8]
  log2FC: -0.99
[9]
  log2FC: -1.13
[10]
  log2FC: -0.34
[11]
  log2FC: -0.83
[12]
  log2FC: -1.24
[13]
  log2FC: -0.59
[14]
  log2FC: -0.7
[15]
  IC50: 7 nM
[16]
  log2FC: -1.28
[17]
  log2FC: -0.76
[18]
  Drug uptake: Active
[19]
  log2FC: -1.87
[20]
  log2FC: -0.53
[21]
  log2FC: -0.98
[22]
  log2FC: -0.28
[23]
  log2FC: -1.23
[24]
  Activity: Non-Toxic
[25]
  log2FC: -2.74
[26]
  log2FC: -0.84
[27]
  log2FC: 0.03
[28]
  log2FC: -1.19
[29]
  ΔTm: 11 °C
[30]
  ΔTm: 11.8 °C
